Rtt109 HAT inh = inhibitors of Candida albicans Rtt109/Vps75 histone acetyltransferase | inhibition, % at 34.9 µM | hit rate 0.16% among 330,000 | purified Rtt109/Vps75, ThioGlo CoA-SH fluorescence, 4 h | AID 540336;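 active = inhibition of at least 50% in every replicate; inconclusive = best replicate reaches 50% inhibition but some replicates fall short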
M18AAP inhibitor = blocks P. falciparum M18 aspartyl aminopeptidase. AID 1822. inhibition, % at 7.35 µM. recombinant PfM18AAP, H-Glu-NHMec fluorogenic cleavage. hit rate 1.2% among 290,000;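 active = inhibition above the campaign mean inhibition over all tested compounds plus 3 SD, cut at about 28% in these data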
HDAC3 inhib = human HDAC3 inhibition; inhibition, % at 8.3 µM; AID 2718; hit rate 0.15% among 320,000; O15379; recombinant HDAC3, fluorogenic peptide/trypsin coupled, fluorescence; in the data active = inhibition above about 26%, passing the limit was not always enough; inconclusive = no clear call, values can overlap the other calls
UCH37 inh = blocks the human deubiquitinase UCH37 | Q9Y5K5 | purified proteasome/UCH37, Ub-AMC cleavage fluorescence | inhibition, % (concentration not given with the values) | hit rate 0.33% among 330,000;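 active = mean inhibition over replicate wells above about 20%, limit read from the data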
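Material: Human UCH37 enzyme supplied as purified proteasome complex | Schedule: 30 min preincubation with enzyme, 25 min cleavage at room temperature | Detection: AMC fluorescence 355/460 nm | Measure: % inhibition of Ub-AMC cleavage fluorescence | Controls: Wells without proteasome as full block, compound-free enzyme plus substrate as uninhibited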
ALR H2O2 inh = blocks human ALR sulfhydryl oxidase activity; inhibition, % (test concentration not listed); purified ALR, DTT oxidation, H2O2 HRP-luminol luminescence; hit rate 3.8% among 290,000;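 active = mean replicate inhibition above about 79%, with every replicate also reaching it, limit read from the data; inconclusive = only one of the two criteria met; inactive = mean below limit and not every replicate reaching it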
Target sequence (P55789 whole entry, looked up): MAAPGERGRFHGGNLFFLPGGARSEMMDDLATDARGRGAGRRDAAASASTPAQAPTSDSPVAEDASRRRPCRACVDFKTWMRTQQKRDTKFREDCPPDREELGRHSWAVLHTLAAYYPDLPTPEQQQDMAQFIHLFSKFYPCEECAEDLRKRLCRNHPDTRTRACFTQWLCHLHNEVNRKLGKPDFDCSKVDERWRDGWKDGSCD
FAS-TE inh = blocks the thioesterase domain of human fatty acid synthase | recombinant FAS-TE, OMFH fluorogenic substrate, fluorescence endpoint | inhibition, % at 15 µM | hit rate 0.67% among 360,000;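 active = compounds whose normalised, plate-corrected inhibition of enzyme fluorescence in the single-dose primary screen is 50% or more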
Hits are given with their value; . = inactive; ? = inconclusive; / = not tested or not shown. In the library only some 4.6% were active in any assay of this set; here they are far more common.

SMILES | Rtt109 HAT inh | M18AAP inhibitor | HDAC3 inhib | UCH37 inh | ALR H2O2 inh | FAS-TE inh
Cc1ccc(C(N)=NOC(=O)C(C)c2ccc([N+](=O)[O-])cc2)cc1 (stereo unspecified) | / | / | / | . | / | /
O=C(CCCCCNC(=O)N1CCn2c1nc1ccccc12)N[C@H](C(=O)O)c1ccccc1 | . | . | . | . | . | .
COc1cc(C)c(-c2cc(C(=O)O)c(C)o2)cc1C(C)C | . | . | . | . | 97 | .
CC(C)Oc1ccc(Br)cc1C(=O)NN=Cc1c[nH]c2ccccc12 | / | / | / | . | / | /
CCOc1cc(C=NNC(=O)CN2CCCCC2)ccc1OCc1cccc(Cl)c1 | / | / | / | . | / | /
O=C1c2cc(O)c(O)cc2OC(c2ccc(O)c(O)c2)C1O (stereo unspecified) | . | / | / | . | / | .
COc1ccc(-c2[nH]ncc2-c2ccc3c(c2)OCCO3)c(O)c1 | . | . | . | . | 92 | .
CCOc1ccccc1NC(=S)N1CCN(c2ccc(O)cc2)CC1 | . | 29.6 | . | . | 99.0 | .
COc1ccc(/C=C2\SC(=S)N(NC(=O)c3ccncc3)C2=O)cc1OC | / | . | . | / | . | /
O=C(/C(=C/c1ccccc1)n1cncn1)c1ccc(Cl)cc1Cl | . | 54 | . | . | . | .
Clc1ccc(-c2csc(NNC3=NCCCCC3)n2)cc1 | . | . | . | . | / | .
CCc1nc(Nc2ccc(O)cc2)c2oc3ccccc3c2n1 | . | . | . | . | 93 | .
O=C1CC(c2ccco2)CC(O)=C1C=NCC1NCCc2ccccc21 (stereo unspecified) | . | 29 | . | . | . | .
CCCCC/C=C\C/C=C\C/C=C\C/C=C\CCCC(=O)O | / | / | . | / | 97.2 | /
COc1ccc(N2CCN(C(=O)NCc3ccc(OC)c(Cl)c3)CC2)cc1 | . | . | ? | . | . | .
CC(C)CNC(=O)C(=O)N/N=C/c1cccs1 | . | . | . | / | 82 | .
CC(OC(=O)CCN=C1NS(=O)(=O)c2ccccc21)C(=O)Nc1ccc(N(C)C)cc1 (stereo unspecified) | . | / | . | / | 99 | .
COc1ccc(O)c(C=NNC(=O)CCC(=O)Nc2ccc(F)cc2)c1 | / | / | / | . | / | /
COc1ccc(O[C@H]2C=C[C@@H](c3ccccc3)O[C@@H]2COC(=O)CCC(C)=NO[C@H](C)c2cn([C@@H]3COC[C@H]3O)nn2)cc1 | / | / | / | . | / | /
Nc1nonc1-n1nnc(C(=O)NN=Cc2cccc(F)c2)c1-c1ccccc1 | / | / | / | . | / | /
CC(=O)N/C(=N/c1nc(C)cc(C)n1)Nc1ccc(Cl)cc1Cl | / | / | / | . | / | /
CN1C(=O)C(CC(=O)O)S/C1=N\N=C\c1ccc(O)cc1O (stereo unspecified) | . | . | . | / | 85 | .
C#CCOCCOCCOCCNc1nc(N2CCN(C(=O)CCCCCCCCCCNC(=O)[C@H](CCCN=C(N)N)n3cc(C[C@@H](C)CC)nn3)CC2)nc(N2CCN(C(=O)CCCCCCCCCCNC(=O)[C@@H]([C@H](C)CC)n3cc(CCCCCN)nn3)CC2)n1 | / | / | 33 | / | . | /
COc1cccc(/C=N/N2C(=O)NC3(CCCCC3)C2=O)c1O | . | . | . | / | 84 | .
Cn1cc(C=NNC(=O)COc2ccccc2[N+](=O)[O-])c2ccccc21 | / | / | / | . | / | /
SMILES | Rtt109 HAT inh | M18AAP inhibitor | HDAC3 inhib | UCH37 inh | ALR H2O2 inh | FAS-TE inh
COc1cc(C=NNc2nc(N3CCCCC3)nc(N3CCCCC3)n2)ccc1OC(=O)c1ccco1 | / | / | / | . | / | /
O=C(C1CCCN1S(=O)(=O)c1cccc2cccnc12)N1CCN(c2ccccc2)CC1 (stereo unspecified) | . | . | . | . | 88 | .
Cc1cccc(N2C(S)=C(C#N)C(=O)NC2c2cccs2)c1 (stereo unspecified) | 121.0 | . | . | . | . | .
CCc1ccc(-n2cc(-c3ccc([N+](=O)[O-])cc3)[nH]c2=S)cc1 | . | . | . | . | . | .
CCn1c(SCC(=O)NN=Cc2c[nH]c3ccccc23)nnc1-c1ccc(C(C)(C)C)cc1 | / | / | / | . | / | /
COCCN(CCOC)S(=O)(=O)c1ccc(C(=O)Nc2nc(C)c(C(C)=O)s2)cc1 | . | . | . | . | 100 | .
CC(C)c1ccc(C=NNC(=O)c2nnn(-c3nonc3N)c2CN2CCOCC2)cc1 | / | / | / | . | / | /
COc1cnc(-c2ccccn2)nc1Sc1ccccc1 | . | . | . | . | 95.9 | .
Cc1ccc(S(=O)(=O)NC(C)C(c2cccs2)N2CCN(c3ccccc3)CC2)cc1 (stereo unspecified) | . | . | . | . | / | .
Oc1oc(-c2ccco2)nc1C=Nc1ccccc1 | / | . | . | . | . | .
CC(=NNC(=O)CSCc1ccc(Cl)cc1)c1ccc(NC(=O)c2ccccc2)cc1 | / | / | / | . | / | /
COc1ccc2nc(-c3ccc(N)cc3)[nH]c2c1 | . | . | . | . | 99 | .

Compound activity from PubChem.
